The source made the active and inactive calls. The calls are words filed in the database; no cut-off is given here.
Experiments:
Assay type in all cases: functional, cell-based
COLO 205 = assay: Antiproliferative activity against human COLO205 cells at 10 uM incubated for 48 hrs by sulforhodamine B assay
Outline: (§1)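 Run by the NCI Developmental Therapeutics Program (Division of Cancer Treatment and Diagnosis) as part of the NCI60 human tumour cell line panel screen. Each compound was tested at a single dose of 10 μM. Results are reported as one-dose mean graphs.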

T47D = assay: Antiproliferative activity against human T47D cells at 10 uM incubated for 48 hrs by sulforhodamine B assay
Outline: (§2)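 Run by the NCI Developmental Therapeutics Program (Division of Cancer Treatment and Diagnosis) as part of the NCI60 human tumour cell line panel. Each compound was tested in vitro at a single dose of 10 μM, and the data are reported as one-dose mean graphs across the panel.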

NCI-H522 = assay: Antiproliferative activity against human NCI-H522 cells at 10 uM incubated for 48 hrs by sulforhodamine B assay; outline: as §1
UACC-257 = assay: Antiproliferative activity against human UACC257 cells at 10 uM incubated for 48 hrs by sulforhodamine B assay; outline: as §2
MOLT-4 = assay: Antiproliferative activity against human MOLT4 cells at 10 uM incubated for 48 hrs by sulforhodamine B assay; outline: as §1
NCI-H23 = assay: Antiproliferative activity against human NCI-H23 cells at 10 uM incubated for 48 hrs by sulforhodamine B assay; outline: as §1
MDA-MB-231 = assay: Antiproliferative activity against human MDA-MB-231 cells at 10 uM incubated for 48 hrs by sulforhodamine B assay; outline: as §1
Hs-578T = assay: Antiproliferative activity against human Hs 578T cells at 10 uM incubated for 48 hrs by sulforhodamine B assay; outline: as §1
SR = assay: Antiproliferative activity against human SR cells at 10 uM incubated for 48 hrs by sulforhodamine B assay; outline: as §2
K562 = assay: Antiproliferative activity against human K562 cells at 10 uM incubated for 48 hrs by sulforhodamine B assay; outline: as §1
OVCAR-3 = assay: Antiproliferative activity against human OVCAR3 cells at 10 uM incubated for 48 hrs by sulforhodamine B assay; outline: as §1
MCF7 = assay: Antiproliferative activity against human MCF7 cells at 10 uM incubated for 48 hrs by sulforhodamine B assay; outline: as §1
A549 = assay: Antiproliferative activity against human A549/ATCC cells at 10 uM incubated for 48 hrs by sulforhodamine B assay; outline: as §1
SK-MEL-2 = assay: Antiproliferative activity against human SK-MEL-2 cells at 10 uM incubated for 48 hrs by sulforhodamine B assay; outline: as §1
OVCAR-4 = assay: Antiproliferative activity against human OVCAR4 cells at 10 uM incubated for 48 hrs by sulforhodamine B assay; outline: as §1
SK-MEL-5 = assay: Antiproliferative activity against human SK-MEL-5 cells at 10 uM incubated for 48 hrs by sulforhodamine B assay; outline: as §1
HOP-92 = assay: Antiproliferative activity against human HOP92 cells at 10 uM incubated for 48 hrs by sulforhodamine B assay; outline: as §1
BT-549 = assay: Antiproliferative activity against human BT549 cells at 10 uM incubated for 48 hrs by sulforhodamine B assay; outline: as §1
M14 = assay: Antiproliferative activity against human M14 cells at 10 uM incubated for 48 hrs by sulforhodamine B assay; outline: as §1
TK-10 = assay: Antiproliferative activity against human TK10 cells at 10 uM incubated for 48 hrs by sulforhodamine B assay; outline: as §2
Malme-3M = assay: Antiproliferative activity against human MALME-3M cells at 10 uM incubated for 48 hrs by sulforhodamine B assay; outline: as §1
RPMI-8226 = assay: Antiproliferative activity against human RPMI8226 cells at 10 uM incubated for 48 hrs by sulforhodamine B assay; outline: as §1
PC-3 = assay: Antiproliferative activity against human PC3 cells at 10 uM incubated for 48 hrs by sulforhodamine B assay; outline: as §1
SF-295 = assay: Antiproliferative activity against human SF295 cells at 10 uM incubated for 48 hrs by sulforhodamine B assay; outline: as §1
HOP-62 = assay: Antiproliferative activity against human HOP62 cells at 10 uM incubated for 48 hrs by sulforhodamine B assay; outline: as §1
MDA-MB-435 = assay: Antiproliferative activity against human MDA-MB-435 cells at 10 uM incubated for 48 hrs by sulforhodamine B assay; outline: as §1
NCI-H322M = assay: Antiproliferative activity against human NCI-H322M cells at 10 uM incubated for 48 hrs by sulforhodamine B assay; outline: as §1
DU-145 = assay: Antiproliferative activity against human DU145 cells at 10 uM incubated for 48 hrs by sulforhodamine B assay; outline: as §1
MDA-MB-468 = assay: Antiproliferative activity against human MDA-MB-468 cells at 10 uM incubated for 48 hrs by sulforhodamine B assay; outline: as §1
IGROV-1 = assay: Antiproliferative activity against human IGROV1 cells at 10 uM incubated for 48 hrs by sulforhodamine B assay; outline: as §1
UO-31 = assay: Antiproliferative activity against human UO31 cells at 10 uM incubated for 48 hrs by sulforhodamine B assay; outline: as §2
KM12 = assay: Antiproliferative activity against human KM12 cells at 10 uM incubated for 48 hrs by sulforhodamine B assay; outline: as §1
HCT-116 = assay: Antiproliferative activity against human HCT116 cells at 10 uM incubated for 48 hrs by sulforhodamine B assay; outline: as §1
EKVX = assay: Antiproliferative activity against human EKVX cells at 10 uM incubated for 48 hrs by sulforhodamine B assay; outline: as §1
SF-268 = assay: Antiproliferative activity against human SF268 cells at 10 uM incubated for 48 hrs by sulforhodamine B assay; outline: as §1
NCI/ADR-RES = assay: Antiproliferative activity against human NCI/ADR-RES cells at 10 uM incubated for 48 hrs by sulforhodamine B assay; outline: as §1
LOX IMVI = assay: Antiproliferative activity against human LOXIMVI cells at 10 uM incubated for 48 hrs by sulforhodamine B assay; outline: as §1
ACHN = assay: Antiproliferative activity against human ACHN cells at 10 uM incubated for 48 hrs by sulforhodamine B assay; outline: as §1
HCC 2998 = assay: Antiproliferative activity against human HCC2998 cells at 10 uM incubated for 48 hrs by sulforhodamine B assay; outline: as §1
SW-620 = assay: Antiproliferative activity against human SW620 cells at 10 uM incubated for 48 hrs by sulforhodamine B assay; outline: as §2
UACC-62 = assay: Antiproliferative activity against human UACC62 cells at 10 uM incubated for 48 hrs by sulforhodamine B assay; outline: as §2
CCRF-CEM = assay: Antiproliferative activity against human CCRF-CEM cells at 10 uM incubated for 48 hrs by sulforhodamine B assay; outline: as §1
RXF 393 = assay: Antiproliferative activity against human RXF393 cells at 10 uM incubated for 48 hrs by sulforhodamine B assay; outline: as §1
SN12C = assay: Antiproliferative activity against human SN12C cells at 10 uM incubated for 48 hrs by sulforhodamine B assay; outline: as §1
HT-29 = assay: Antiproliferative activity against human HT-29 cells at 10 uM incubated for 48 hrs by sulforhodamine B assay; outline: as §1

O=C1C[C@H]2O[C@H]([C@@H](O)c3ccccc3)[C@H](O)[C@H]2O1
Activity (COLO 205): Active
Activity (T47D): Active
Activity (NCI-H522): Active
Activity (UACC-257): Active
Activity (MOLT-4): Active
Activity (NCI-H23): Active
Activity (MDA-MB-231): Active
Activity (Hs-578T): Active
Activity (SR): Active
Activity (K562): Active
Activity (OVCAR-3): Active
Activity (MCF7): Active
Activity (A549): Active
Activity (SK-MEL-2): Active
Activity (OVCAR-4): Active
Activity (SK-MEL-5): Active
Activity (HOP-92): Active
Activity (BT-549): Active
Activity (M14): Active
Activity (TK-10): Active
Activity (Malme-3M): Active
Activity (RPMI-8226): Active
Activity (PC-3): Active
Activity (SF-295): Active
Activity (HOP-62): Active
Activity (MDA-MB-435): Active
Activity (NCI-H322M): Active
Activity (DU-145): Active
Activity (MDA-MB-468): Active
Activity (IGROV-1): Active
Activity (UO-31): Active
Activity (KM12): Active
Activity (HCT-116): Active
Activity (EKVX): Active
Activity (SF-268): Active
Activity (NCI/ADR-RES): Active
Activity (LOX IMVI): Active
Activity (ACHN): Active
Activity (HCC 2998): Active
Activity (SW-620): Active
Activity (UACC-62): Active
Activity (CCRF-CEM): Active
Activity (RXF 393): Active
Activity (SN12C): Active
Activity (HT-29): Active

CC(=O)O[C@H](C)[C@@H]1O[C@@H]2CC(=O)O[C@@H]2[C@H]1O
Activity (COLO 205): inactive
Activity (T47D): inactive
Activity (NCI-H522): inactive
Activity (UACC-257): inactive
Activity (MOLT-4): inactive
Activity (NCI-H23): inactive
Activity (MDA-MB-231): inactive
Activity (Hs-578T): inactive
Activity (SR): inactive
Activity (K562): inactive
Activity (OVCAR-3): inactive
Activity (MCF7): inactive
Activity (A549): inactive
Activity (SK-MEL-2): inactive
Activity (OVCAR-4): inactive
Activity (SK-MEL-5): inactive
Activity (HOP-92): inactive
Activity (BT-549): inactive
Activity (M14): inactive
Activity (TK-10): inactive
Activity (Malme-3M): inactive
Activity (RPMI-8226): inactive
Activity (PC-3): inactive
Activity (SF-295): inactive
Activity (HOP-62): inactive
Activity (MDA-MB-435): inactive
Activity (NCI-H322M): inactive
Activity (DU-145): inactive
Activity (MDA-MB-468): inactive
Activity (IGROV-1): inactive
Activity (UO-31): inactive
Activity (KM12): inactive
Activity (HCT-116): inactive
Activity (EKVX): inactive
Activity (SF-268): inactive
Activity (NCI/ADR-RES): inactive
Activity (LOX IMVI): inactive
Activity (ACHN): inactive
Activity (HCC 2998): inactive
Activity (SW-620): inactive
Activity (UACC-62): inactive
Activity (CCRF-CEM): inactive
Activity (RXF 393): inactive
Activity (SN12C): inactive
Activity (HT-29): inactive

CC(=O)O[C@H](C)[C@H]1O[C@H]2CC(=O)O[C@H]2[C@@H]1O
Activity (COLO 205): inactive
Activity (T47D): inactive
Activity (NCI-H522): inactive
Activity (UACC-257): inactive
Activity (MOLT-4): inactive
Activity (NCI-H23): inactive
Activity (MDA-MB-231): inactive
Activity (Hs-578T): inactive
Activity (SR): inactive
Activity (K562): inactive
Activity (OVCAR-3): inactive
Activity (MCF7): inactive
Activity (A549): inactive
Activity (SK-MEL-2): inactive
Activity (OVCAR-4): inactive
Activity (SK-MEL-5): inactive
Activity (HOP-92): inactive
Activity (BT-549): inactive
Activity (M14): inactive
Activity (TK-10): inactive
Activity (Malme-3M): inactive
Activity (RPMI-8226): inactive
Activity (PC-3): inactive
Activity (SF-295): inactive
Activity (HOP-62): inactive
Activity (MDA-MB-435): inactive
Activity (NCI-H322M): inactive
Activity (DU-145): inactive
Activity (MDA-MB-468): inactive
Activity (IGROV-1): inactive
Activity (UO-31): inactive
Activity (KM12): inactive
Activity (HCT-116): inactive
Activity (EKVX): inactive
Activity (SF-268): inactive
Activity (NCI/ADR-RES): inactive
Activity (LOX IMVI): inactive
Activity (ACHN): inactive
Activity (HCC 2998): inactive
Activity (SW-620): inactive
Activity (UACC-62): inactive
Activity (CCRF-CEM): inactive
Activity (RXF 393): inactive
Activity (SN12C): inactive
Activity (HT-29): inactive

CC(=O)O[C@@H](C)[C@H]1O[C@H]2CC(=O)O[C@H]2[C@@H]1O
Activity (COLO 205): inactive
Activity (T47D): inactive
Activity (NCI-H522): inactive
Activity (UACC-257): inactive
Activity (MOLT-4): inactive
Activity (NCI-H23): inactive
Activity (MDA-MB-231): inactive
Activity (Hs-578T): inactive
Activity (SR): inactive
Activity (K562): inactive
Activity (OVCAR-3): inactive
Activity (MCF7): inactive
Activity (A549): inactive
Activity (SK-MEL-2): inactive
Activity (OVCAR-4): inactive
Activity (SK-MEL-5): inactive
Activity (HOP-92): inactive
Activity (BT-549): inactive
Activity (M14): inactive
Activity (TK-10): inactive
Activity (Malme-3M): inactive
Activity (RPMI-8226): inactive
Activity (PC-3): inactive
Activity (SF-295): inactive
Activity (HOP-62): inactive
Activity (MDA-MB-435): inactive
Activity (NCI-H322M): inactive
Activity (DU-145): inactive
Activity (MDA-MB-468): inactive
Activity (IGROV-1): inactive
Activity (UO-31): inactive
Activity (KM12): inactive
Activity (HCT-116): inactive
Activity (EKVX): inactive
Activity (SF-268): inactive
Activity (NCI/ADR-RES): inactive
Activity (LOX IMVI): inactive
Activity (ACHN): inactive
Activity (HCC 2998): inactive
Activity (SW-620): inactive
Activity (UACC-62): inactive
Activity (CCRF-CEM): inactive
Activity (RXF 393): inactive
Activity (SN12C): inactive
Activity (HT-29): inactive

— ChEMBL document CHEMBL4118033, “Total Synthesis, Configuration Assignment, and Cytotoxic Activity Evaluation of Protulactone A” (J Nat Prod, 2017)
